# This is a sample that favours compounds with a hit; in the whole collection about 2.9% have one here.
# HTR1A agonist: human 5-HT1a receptor agonists, primary screen, cell-based, CHO, Ga15 NFAT-bla reporter; CHO 5-HT1a Ga15 NFAT-bla reporter, FRET ratio; 0% basal, 100% maximal reference agonist; 5-hydroxytryptamine receptor 1A (Homo sapiens), P08908; 65,000 tested, 0.56% active; activation, % at 10 µM; AID 567, 2006;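 active = activation above the screen-wide mean activation plus 3 SD, cut at about 19% in these data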;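 note: 0% = DMSO wells and 100% = 5-CT at EC100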
# 5-HT1A blocker: human 5-HT1a receptor antagonists, primary screen, cell-based, CHO, Ga15 NFAT-bla reporter; inhibition, % at 10 µM; 62,000 tested, 0.68% active; CHO 5-HT1a Ga15 NFAT-bla reporter, antagonist mode;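 active = inhibition above the mean of all tested compounds plus 3 SD, cut at about 43% in these data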;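 note: receptor stimulated by 5-CT agonist at 100 nM near EC80; beta-lactamase reporter measured by ratiometric fluorescence of a cleavable substrate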
# S1P3 agonist: human S1P3 receptor agonists, primary screen, cell-based, primary and confirmation, NFAT-BLA reporter; Sphingosine 1-phosphate receptor 3 (Homo sapiens), Q99500; 60,000 tested, 0.1% active; activation, % at 4.5 µM; S1P3 NFAT-BLA reporter cells, agonism, FRET ratio; relative to 1 µM S1P, basal subtracted;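 active = activation above the screen-wide mean plus 3 SD, cut at about 4.5% in these data, passing the limit was not always enough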
# Target sequence (Q99500 whole entry, looked up): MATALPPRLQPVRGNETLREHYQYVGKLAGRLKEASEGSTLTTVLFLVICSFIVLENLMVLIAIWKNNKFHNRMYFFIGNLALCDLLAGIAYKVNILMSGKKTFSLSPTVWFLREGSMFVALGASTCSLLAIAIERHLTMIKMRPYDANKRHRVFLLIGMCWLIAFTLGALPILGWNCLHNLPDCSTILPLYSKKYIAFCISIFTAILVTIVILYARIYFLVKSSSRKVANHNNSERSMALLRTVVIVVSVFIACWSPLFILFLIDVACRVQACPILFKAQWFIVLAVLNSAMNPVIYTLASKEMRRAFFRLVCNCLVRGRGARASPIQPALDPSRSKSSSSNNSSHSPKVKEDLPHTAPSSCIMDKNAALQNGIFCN
#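 Assay system: stable CHO line with human S1P3, Gα16, NFAT-BLA reporter; Detection: FRET β-lactamase substrate fluorescence, excitation 405 nm, 460/535 nm emission ratio, background-subtracted; Read-out: percent activation versus median 1 µM S1P response, basal-subtracted, per plate; Incubation: cells plated overnight, compound 4 h 37 °C, substrate 2 h RT.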
# HTR1E agonist: 5-HT1E receptor agonists, primary screen, cell-based, HTS | 5-hydroxytryptamine receptor 1E (Homo sapiens), P28566 | CHO 5-HT1E Ga15 NFAT-bla reporter, FRET; 0% DMSO wells, 100% control agonist wells | activation, % at 6 µM | 65,000 tested, 0.69% active;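 active = activation above a set limit, the screen-wide mean activation plus 3 SD, cut at about 8.5% in these data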;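 note: 100% = positive control agonist at 1 µM giving full maximal response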
# 5HT1E antag: 5-HT1E receptor antagonists, primary screen, cell-based, HTS. AID 571, 2007. CHO 5-HT1E Ga15 NFAT-bla reporter, FRET, antagonist. 5-hydroxytryptamine receptor 1E (Homo sapiens), P28566. inhibition, % at 6 µM. 65,000 tested, 0.99% active;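 active = inhibition above a set limit, the mean inhibition across every tested compound plus 3 SD, cut at about 29% in these data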;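 note: signal is the 460 over 535 nm emission ratio of beta-lactamase substrate; 0% = agonist plus DMSO wells and 100% = wells without agonist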
# S1P1 ag pot: S1P1 agonists and agonism potentiators, primary screen, cell-based, primary and confirmation screens, CRE-bla reporter; AID 449, 2006; 56,000 tested, 0.57% active; Sphingosine 1-phosphate receptor 1 (Homo sapiens), P21453; activation, % at 9.5 µM; S1P1 CRE-bla cells, forskolin, beta-lactamase FRET, potentiator mode; S1P1 agonist co-added at EC20, 2 nM; 100% = saturating reference agonist, 0% = basal;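 active = activation above a cutoff set at the mean activation of all tested compounds plus 3 SD, cut at about 54% in these data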;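 note: forskolin at 4 µM as EC80 and the EC20 agonist is SEW2871; 100% = SEW2871 at its EC100 plus forskolin at EC80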
# Active calls of the source: *; nt = not tested or not shown.
SMILES,HTR1A agonist,5-HT1A blocker,S1P3 agonist,HTR1E agonist,5HT1E antag,S1P1 ag pot
Cn1nc(C(C)(C)C)cc1C(=O)NCc1ccc(N2CCCC2=O)cc1,1,0,-1,1,1,56*
COc1ccccc1C(=O)N1CCc2ccccc21,-4,7,0,20*,-1,-5
COC(=O)c1cc(CSc2nnc(-c3ccccc3)c(-c3ccccc3)n2)oc1C,-2,8,4,0,9,96*
CC1(C)CC(=O)C(C=Nc2ccc(Cl)cn2)=C(O)C1,-1,nt,-5,-1,6,7
O=c1[nH]cnc2cc(-c3ccccc3)sc12,-1,nt,-3,0,8,10
Cc1cc(NC(=O)C2CCC2)n(-c2ccccn2)n1,2,2,nt,2,36*,nt
Cc1ccc(NC(=O)CSc2n[nH]c(-c3ccncc3)n2)cc1,2,-17,0,0,-3,-16
COc1cccc(NC(=O)N2CCC(N3CCCCC3)CC2)c1,-3,-2,-1,0,7,-8
COCCNC(=O)CN(c1cc(Cl)ccc1OC)S(C)(=O)=O,-2,-1,0,0,3,-2
Cc1ccc(C(=O)OCc2cn3ccccc3n2)cc1,101*,4,0,0,-5,7
CN(C)C(CNC(=O)c1cccnc1Sc1ccccc1)c1ccco1 (stereo unspecified),-3,3,-1,0,-8,18
C/C(Cl)=C/Cn1c(N2CCCC2)nc2c1c(=O)n(C)c(=O)n2C,-1,13,8.7*,-1,7,-12
NC(=O)c1c(NC(=O)c2cccs2)sc2c1CCCCCC2,0,-3,0,11*,-15,12
CCCCS(=O)(=O)/C=C\C=C/S(=O)(=O)CCCC,-9,102*,nt,-2,107*,nt
O=C(NCCCN1CCOCC1)c1cccs1,-1,-14,0,0,2,nt
O=C(CSc1nc2ccccc2o1)Nc1ccc(N2CCOCC2)c(Cl)c1,1,-4,-2,0,12,119*
O=C(NC1CCCCCCC1)c1ccc2c(c1)N(Cc1ccc(F)cc1)C(=O)CS2=O (stereo unspecified),1,-14,nt,2,-15,nt
CC1CCN(S(=O)(=O)c2cn(CC(=O)N3CCN(C)CC3)c(=O)c3ccccc23)CC1,2,4,0,-1,2,1
Cc1ccc(C)c(OCCCC(=O)Nc2ccc(N3CCOCC3)cc2)c1,26*,-5,-1,1,-13,19
CCOC(=O)c1[nH]c(C)c(C(=O)c2cc(F)ccc2F)c1C,-6,50*,-1,0,56*,-8
CCOC(=O)c1ccc2[nH]c(C)c(CCC(C)=O)c(=O)c2c1,0,6,0,2,0,7
CCCc1ccc(Oc2c(-c3ccc(O)c(C)c3O)n[nH]c2C)cc1,-3,56*,-2,-1,0,50
Cc1ccc(S(=O)(=O)N2CCC(C(=O)N3CCC[C@H]3C(=O)NCc3ccco3)CC2)cc1,-3,14,-1,0,-1,8
Cn1nc(CC(=O)N2CCN(c3ccccc3)CC2)c2ccccc2c1=O,-3,7,0,0,8,2
Cc1ccc(C(=O)N2CCCC(c3nc4c(nnn4Cc4ccccc4)c(=O)[nH]3)C2)cc1 (stereo unspecified),21*,4,-1,0,8,15
SMILES,HTR1A agonist,5-HT1A blocker,S1P3 agonist,HTR1E agonist,5HT1E antag,S1P1 ag pot
COc1cc2c(cc1OC)C1=C(C#N)CN(C3CCCCC3)CN1CC2,1,5,0,1,27,-12
CC(C)c1ccc2oc(-c3ccc(N)cc3)nc2c1,0,9,-2,0,1,54*
O=C1Nc2ccccc2C(O)(C(=O)NC2CC2)N1c1ccc(Cl)c(Cl)c1 (stereo unspecified),-3,-10,nt,-1,3,nt
CCOC(=O)C1CCN(C(=O)C2CCCCC2)CC1,-1,6,nt,-1,1,nt
CC(=O)c1c(C)[nH]c(C(=O)N2CCc3ccccc32)c1C,0,-2,0,1,-4,-7
COc1ccc(Nc2nc(Nc3ccc(OC)cc3)nc(-n3[nH]c(=O)c(C)c3C)n2)cc1,34*,nt,17*,15*,-34,-103
Cc1cc(C)nc(N2CCC(CNC(=O)CCc3ccccc3)CC2)n1,1,1,0,0,-3,13
O=C(Nc1c(C(=O)O)oc2ccc(Br)cc12)c1ccccc1,-3,-2,-1,0,-5,3
O=c1c2ccccc2nc(N2CCN(c3ccccc3)CC2)n1Cc1ccccc1,0,47*,-1,1,-12,13
Cc1ccc(-n2ncc3c(N4CCCC4)ncnc32)c(C)c1,0,nt,-3,0,13,-11
Cc1ccc(S(=O)(=O)Nc2ccc(Br)cc2/C=N/n2cnnc2)cc1,-1,4,-2,0,8,38
COc1ccc(C2C(C#N)=C(/N=C/N3CCN(C)CC3)OC3=C2C(=O)CC(C)(C)C3)cc1OC (stereo unspecified),1,-17,0,0,-6,-7
OC(COC1CCCCC1)CN1CCN(c2ccccc2)CC1 (stereo unspecified),7,45*,0,1,0,13
COCc1c(C(=O)OCC(=O)c2c(N)n(CC(C)C)c(=O)n(C)c2=O)oc2ccccc12,3,28,-1,0,4,16
COC(=O)CNc1nc(C2CC2)nc2c1nnn2Cc1ccccc1Cl,-2,5,-2,0,11,5
